Test results: ChEMBL document CHEMBL4689842, “EUbOPEN Chemogenomics Library wave 1” (2021)
Values joined by “and” are separate entries in the source; they are usually repeats but may differ in a detail not shown here. Equal values may be shown once.

Assays:
Type in all cases: toxicity, cell-based
Fibroblast [1] = assay: Incucyte cell viability with human fibroblast; conditions: 10 µM, compound concentration 10 uM; note: filed as whole numbers so only -1 and 0 and 1 occur
U2OS [2] = assay: Incucyte cell viability with U2OS; conditions: human, 10 µM, compound concentration 10 uM; note: filed as whole numbers so only -1 and 0 and 1 occur
U2OS [3] = assay: Multiplex assay against U2OS; conditions: human, 1 µM, compound concentration 1 uM
Method in brief: (§1)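 Phenotypes for tubulin, mitochondrial mass and membrane permeability are expressed as per cents of healthy-nucleus cells. Cells were stained live at seeding with Hoechst33342, BioTracker Green Microtubule Cytoskeleton Dye, MitoTracker Red and Annexin V Alexa Fluor 680, then imaged after compound addition on a CQ1 microscope at 37°C and 5% CO2. Machine-learning gating in CellPathfinder separated Hoechst high-intensity objects from normal cells, divided normal cells by nuclear state (healthy, pyknosed, fragmented) and divided pyknosed cells into mitotic or apoptotic.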

Fibroblast [4] = assay: Multiplex assay against human fibroblast; conditions: 1 µM, compound concentration 1 uM; method in brief: as §1
HEK-293T [5] = assay: Multiplex assay against HEK293T; conditions: human, 1 µM, compound concentration 1 uM; method in brief: as §1;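 for Population Tubulin-Different-Phenotype (%): share of the cells with healthy nuclei that show this phenotype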
HEK-293T [6] = assay: Incucyte cell viability with HEK293T; conditions: human, 10 µM, compound concentration 10 uM; note: filed as whole numbers so only -1 and 0 and 1 occur
[7] = 0 h, replicate number 1, timepoint 0 hours
[8] = 6 h, replicate number 1, timepoint 6 hours
[9] = 12 h, replicate number 1, timepoint 12 hours
[10] = 18 h, replicate number 1, timepoint 18 hours
[11] = 24 h, replicate number 1, timepoint 24 hours
[12] = 0 h, replicate number 2, timepoint 0 hours

CNC(=O)Nc1ccc2c(c1)CC[C@@]21OC(=O)N(CC(=O)N(Cc2ccc(F)cc2)[C@@H](C)C(F)(F)F)C1=O [A-485]
Growth Rate (Fibroblast [1]; [7]): 0 | Growth Rate (Fibroblast [1]; [8]): 0 | Growth Rate (Fibroblast [1]; [9]): 0 | Growth Rate (Fibroblast [1]; 12 h, replicate number 2, timepoint 12 hours): 1 | Growth Rate (Fibroblast [1]; [10]): 0 | Growth Rate (Fibroblast [1]; [11]): 1 | Growth Rate (Fibroblast [1]; 24 h, replicate number 2, timepoint 24 hours): 0 | Growth Rate (U2OS [2]; [7]): 1 | Growth Rate (U2OS [2]; [12]): 0 | Growth Rate (U2OS [2]; [8]): 0 | Growth Rate (U2OS [2]; [9]): 1 | Growth Rate (U2OS [2]; [10]): 1 | Growth Rate (U2OS [2]; [11]): 1 | Population Apoptotic (%) (U2OS [3]; 12 h, replicate 1): 30% and 62% | Population Fragmented Nuclei (%) (U2OS [3]; 12 h, replicate 1): 2% and 8% | Population Healthy Nuclei (%) (U2OS [3]; 12 h, replicate 1): 91% and 85% | Population Hoechst High Intensity Objects (%) (U2OS [3]; 12 h, replicate 1): 4% | Population Mitochondria Different-Phenotype (%) (U2OS [3]; 12 h, replicate 1): 14% and 16% | Population Mitotic Cells (%) (U2OS [3]; 12 h, replicate 1): 70% and 37% | Population Normal (%) (U2OS [3]; 12 h, replicate 1): 95% | Population Pyknosed Nuclei (%) (U2OS [3]; 12 h, replicate 1): 5% and 6% | Population Tubulin-Different-Phenotype (%) (U2OS [3]; 12 h, replicate 1): 58% and 20% | Total Cell Count (U2OS [3]; 12 h, replicate 1): 185 and 139 | Population Apoptotic (%) (U2OS [3]; 12 h, replicate 2): 20% and 0% | Population Fragmented Nuclei (%) (U2OS [3]; 12 h, replicate 2): 10% and 7% | Population Healthy Nuclei (%) (U2OS [3]; 12 h, replicate 2): 76% and 88% | Population Hoechst High Intensity Objects (%) (U2OS [3]; 12 h, replicate 2): 6% and 8% | Population Mitochondria Different-Phenotype (%) (U2OS [3]; 12 h, replicate 2): 23% and 22% | Population Mitotic Cells (%) (U2OS [3]; 12 h, replicate 2): 80% and 100% | Population Normal (%) (U2OS [3]; 12 h, replicate 2): 93% and 91% | Population Pyknosed Nuclei (%) (U2OS [3]; 12 h, replicate 2): 12% and 4% | Total Cell Count (U2OS [3]; 12 h, replicate 2): 82 and 103 | Population Fragmented Nuclei (%) (U2OS [3]; 24 h, replicate 1): 5% and 4% | Population Healthy Nuclei (%) (U2OS [3]; 24 h, replicate 1): 88% and 90% | Population Hoechst High Intensity Objects (%) (U2OS [3]; 24 h, replicate 1): 0% and 2% | Population Membrane Permeable-Phenotype (%) (U2OS [3]; 24 h, replicate 1): 24% and 13% | Population Mitochondria Different-Phenotype (%) (U2OS [3]; 24 h, replicate 1): 10% and 11% | Population Mitotic Cells (%) (U2OS [3]; 24 h, replicate 1): 93% and 66% | Population Normal (%) (U2OS [3]; 24 h, replicate 1): 99% and 97% | Population Pyknosed Nuclei (%) (U2OS [3]; 24 h, replicate 1): 6% and 4% | Population Tubulin-Different-Phenotype (%) (U2OS [3]; 24 h, replicate 1): 22% and 28% | Total Cell Count (U2OS [3]; 24 h, replicate 1): 230 and 188 | Population Apoptotic (%) (U2OS [3]; 24 h, replicate 2): 35% and 66% | Population Fragmented Nuclei (%) (U2OS [3]; 24 h, replicate 2): 9% and 3% | Population Healthy Nuclei (%) (U2OS [3]; 24 h, replicate 2): 77% and 94% | Population Hoechst High Intensity Objects (%) (U2OS [3]; 24 h, replicate 2): 6% and 11% | Population Membrane Permeable-Phenotype (%) (U2OS [3]; 24 h, replicate 2): 14% and 11% | Population Mitochondria Different-Phenotype (%) (U2OS [3]; 24 h, replicate 2): 19% and 18% | Population Mitotic Cells (%) (U2OS [3]; 24 h, replicate 2): 64% and 33% | Population Normal (%) (U2OS [3]; 24 h, replicate 2): 93% and 88% | Population Tubulin-Different-Phenotype (%) (U2OS [3]; 24 h, replicate 2): 13% and 11% | Total Cell Count (U2OS [3]; 24 h, replicate 2): 114 and 147 | Population Apoptotic (%) (Fibroblast [4]; 12 h, replicate 1): 50% and 76% | Population Fragmented Nuclei (%) (Fibroblast [4]; 12 h, replicate 1): 17% and 24% | Population Healthy Nuclei (%) (Fibroblast [4]; 12 h, replicate 1): 59% and 61% | Population Hoechst High Intensity Objects (%) (Fibroblast [4]; 12 h, replicate 1): 8% and 9% | Population Mitotic Cells (%) (Fibroblast [4]; 12 h, replicate 1): 50% and 23% | Population Normal (%) (Fibroblast [4]; 12 h, replicate 1): 91% and 90% | Population Pyknosed Nuclei (%) (Fibroblast [4]; 12 h, replicate 1): 23% and 13% | Total Cell Count (Fibroblast [4]; 12 h, replicate 1): 243 and 214 | Population Fragmented Nuclei (%) (Fibroblast [4]; 12 h, replicate 2): 53% and 66% | Population Healthy Nuclei (%) (Fibroblast [4]; 12 h, replicate 2): 39% and 24% | Population Hoechst High Intensity Objects (%) (Fibroblast [4]; 12 h, replicate 2): 37% and 49% | Population Membrane Permeable-Phenotype (%) (Fibroblast [4]; 12 h, replicate 2): 11% and 33% | Population Mitochondria Different-Phenotype (%) (Fibroblast [4]; 12 h, replicate 2): 17% and 25% | Population Normal (%) (Fibroblast [4]; 12 h, replicate 2): 62% and 50% | Population Pyknosed Nuclei (%) (Fibroblast [4]; 12 h, replicate 2): 6% and 10% | Population Tubulin-Different-Phenotype (%) (Fibroblast [4]; 12 h, replicate 2): 23% and 66% | Total Cell Count (Fibroblast [4]; 12 h, replicate 2): 69 and 99 | Population Apoptotic (%) (Fibroblast [4]; 24 h, replicate 1): 73% and 48% | Population Fragmented Nuclei (%) (Fibroblast [4]; 24 h, replicate 1): 17% and 22% | Population Healthy Nuclei (%) (Fibroblast [4]; 24 h, replicate 1): 64% and 59% | Population Hoechst High Intensity Objects (%) (Fibroblast [4]; 24 h, replicate 1): 9% and 11% | Population Membrane Permeable-Phenotype (%) (Fibroblast [4]; 24 h, replicate 1): 17% and 11% | Population Mitotic Cells (%) (Fibroblast [4]; 24 h, replicate 1): 26% and 51% | Population Normal (%) (Fibroblast [4]; 24 h, replicate 1): 90% and 88% | Population Pyknosed Nuclei (%) (Fibroblast [4]; 24 h, replicate 1): 17% | Population Tubulin-Different-Phenotype (%) (Fibroblast [4]; 24 h, replicate 1): 9% | Total Cell Count (Fibroblast [4]; 24 h, replicate 1): 251 and 207 | Population Apoptotic (%) (Fibroblast [4]; 24 h, replicate 2): 50% | Population Fragmented Nuclei (%) (Fibroblast [4]; 24 h, replicate 2): 51% and 62% | Population Healthy Nuclei (%) (Fibroblast [4]; 24 h, replicate 2): 37% and 29% | Population Hoechst High Intensity Objects (%) (Fibroblast [4]; 24 h, replicate 2): 39% and 51% | Population Mitochondria Different-Phenotype (%) (Fibroblast [4]; 24 h, replicate 2): 0% and 21% | Population Mitotic Cells (%) (Fibroblast [4]; 24 h, replicate 2): 50% | Population Normal (%) (Fibroblast [4]; 24 h, replicate 2): 60% and 48% | Population Pyknosed Nuclei (%) (Fibroblast [4]; 24 h, replicate 2): 10% and 8% | Population Tubulin-Different-Phenotype (%) (Fibroblast [4]; 24 h, replicate 2): 21% and 42% | Total Cell Count (Fibroblast [4]; 24 h, replicate 2): 61 and 99 | Population Apoptotic (%) (HEK-293T [5]; 12 h, replicate 1): 15% and 30% | Population Fragmented Nuclei (%) (HEK-293T [5]; 12 h, replicate 1): 18% and 22% | Population Healthy Nuclei (%) (HEK-293T [5]; 12 h, replicate 1): 55% and 56% | Population Hoechst High Intensity Objects (%) (HEK-293T [5]; 12 h, replicate 1): 16% and 23% | Population Mitochondria Different-Phenotype (%) (HEK-293T [5]; 12 h, replicate 1): 8% and 7% | Population Mitotic Cells (%) (HEK-293T [5]; 12 h, replicate 1): 84% and 69% | Population Normal (%) (HEK-293T [5]; 12 h, replicate 1): 83% and 76% | Population Pyknosed Nuclei (%) (HEK-293T [5]; 12 h, replicate 1): 26% and 20% | Total Cell Count (HEK-293T [5]; 12 h, replicate 1): 630 and 586 | Population Apoptotic (%) (HEK-293T [5]; 12 h, replicate 2): 6% and 12% | Population Fragmented Nuclei (%) (HEK-293T [5]; 12 h, replicate 2): 5% and 8% | Population Healthy Nuclei (%) (HEK-293T [5]; 12 h, replicate 2): 85% and 87% | Population Hoechst High Intensity Objects (%) (HEK-293T [5]; 12 h, replicate 2): 2% | Population Mitochondria Different-Phenotype (%) (HEK-293T [5]; 12 h, replicate 2): 20% and 9% | Population Mitotic Cells (%) (HEK-293T [5]; 12 h, replicate 2): 93% and 87% | Population Normal (%) (HEK-293T [5]; 12 h, replicate 2): 97% | Population Pyknosed Nuclei (%) (HEK-293T [5]; 12 h, replicate 2): 8% and 4% | Total Cell Count (HEK-293T [5]; 12 h, replicate 2): 1495 and 1775 | Population Apoptotic (%) (HEK-293T [5]; 24 h, replicate 1): 21% and 25% | Population Fragmented Nuclei (%) (HEK-293T [5]; 24 h, replicate 1): 18% | Population Healthy Nuclei (%) (HEK-293T [5]; 24 h, replicate 1): 62% and 73% | Population Hoechst High Intensity Objects (%) (HEK-293T [5]; 24 h, replicate 1): 11% and 16% | Population Membrane Permeable-Phenotype (%) (HEK-293T [5]; 24 h, replicate 1): 14% and 9% | Population Mitochondria Different-Phenotype (%) (HEK-293T [5]; 24 h, replicate 1): 15% and 6% | Population Mitotic Cells (%) (HEK-293T [5]; 24 h, replicate 1): 78% and 74% | Population Normal (%) (HEK-293T [5]; 24 h, replicate 1): 88% and 83% | Population Pyknosed Nuclei (%) (HEK-293T [5]; 24 h, replicate 1): 18% and 8% | Population Tubulin-Different-Phenotype (%) (HEK-293T [5]; 24 h, replicate 1): 74% | Total Cell Count (HEK-293T [5]; 24 h, replicate 1): 539 and 610 | Population Apoptotic (%) (HEK-293T [5]; 24 h, replicate 2): 10% and 4% | Population Fragmented Nuclei (%) (HEK-293T [5]; 24 h, replicate 2): 14% and 24% | Population Healthy Nuclei (%) (HEK-293T [5]; 24 h, replicate 2): 81% and 72% | Population Hoechst High Intensity Objects (%) (HEK-293T [5]; 24 h, replicate 2): 5% and 3% | Population Membrane Permeable-Phenotype (%) (HEK-293T [5]; 24 h, replicate 2): 16% and 10% | Population Mitotic Cells (%) (HEK-293T [5]; 24 h, replicate 2): 89% and 95% | Population Normal (%) (HEK-293T [5]; 24 h, replicate 2): 94% and 96% | Population Pyknosed Nuclei (%) (HEK-293T [5]; 24 h, replicate 2): 4% and 2% | Total Cell Count (HEK-293T [5]; 24 h, replicate 2): 1741 and 2832 | Growth Rate (HEK-293T [6]; [7]): 0 | Growth Rate (HEK-293T [6]; [12]): 1 | Growth Rate (HEK-293T [6]; [8]): 0 | Growth Rate (HEK-293T [6]; [9]): 0 | Growth Rate (HEK-293T [6]; [10]): 0 | Growth Rate (HEK-293T [6]; [11]): 0
